Series [1] is described as follows: melting temperature; fluorescence melt of hairpins on a sequencing array, two-state fit, raised by 9.35 °C to match UV melts. The conditions noted are these: sodium 0.088 M. The method, boiled down:
(§1)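 Two-state fits, bootstrapped, provided melting temperature and folding enthalpy from Cy3 fluorescence normalised to pre-quench Cy3 and to control constructs. Library hairpins with annealed Cy3 and quencher oligos were imaged on a sequenced MiSeq flow cell in 50 mM Na-HEPES pH 8.0, 25 mM NaCl, at 2.5 °C intervals up to 60 °C. Four replicates were combined with inverse-variance weighting. A 9.35 °C upward shift was applied to fitted temperatures to match UV melts.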

Series [2] is described as follows: folding enthalpy; higher = less favourable; fluorescence melt of hairpins on a sequencing array, two-state fit. The conditions noted are these: sodium 0.088 M. The method, boiled down:
as §1

The results in this text go back to the array DNA melting data of Ke et al. (doi:10.1101/2024.01.08.574731).

In the case of GCGTAGGTACGC ((((....)))), the Tm in series [1] came out at 52.8 °C. In addition, in series [2], the folding enthalpy was -20.3 kcal/mol.

For the sequence GTGTACGAAAGTATGCAC ((((((....)))..))), in series [1], the Tm was 35.6 °C. Moreover, the folding enthalpy in series [2] is -17.7 kcal/mol.

With GGTGAAGGAAACCTCACC (((((.(....).))))), the Tm in series [1] turned out to be 46.2 °C. Also, the folding enthalpy in series [2] was -29.6 kcal/mol.

For GATCTGCCGACAGATC ((((((....)))))), the Tm in series [1] was found to be 50.1 °C. In series [2], the folding enthalpy was -29.7 kcal/mol.

For the sequence GAAGCCGGAAACGGCTCC (.(((((....))))).), the Tm in series [1] is 46.8 °C. Also, the folding enthalpy in series [2] was -9.15 kcal/mol.

As to GATCCGTGTCGGATC ((((((...)))))), the Tm in series [1] turned out to be 60.5 °C. For the same sequence, the folding enthalpy in series [2] was -34.4 kcal/mol.

As to GCCCTGCGAAAGCCAGGC (((..((....))..))), the Tm in series [1] amounted to 53 °C. Also, the folding enthalpy in series [2] was -15.7 kcal/mol.

As for GTTCAGGGAAACCTGGAC ((.((((....)))).)), the Tm in series [1] came to 48.9 °C. The folding enthalpy in series [2] was -29.6 kcal/mol.

GATACTGAAAAGTATC ((((((....)))))): the Tm in series [1] was determined as 48.5 °C. Besides, the folding enthalpy in series [2] is -40.9 kcal/mol.

As to GCTGTACGAAAGTAAAGC (((.(((....))).))), the Tm in series [1] stood at 49.6 °C. Moreover, in series [2], the folding enthalpy is -30.2 kcal/mol.

In the case of GACTGGGGAAACTCGGTC (((.(.(....).).))), the Tm in series [1] was 38.5 °C. Also, the folding enthalpy in series [2] is -21.3 kcal/mol.

GATCTAGAAGTAGATC ((((((....)))))): in series [1], the Tm was 39.9 °C. Also, the folding enthalpy in series [2] is -27.6 kcal/mol.

As for GCTACGCGAAAGCGCCGC ((..(((....)))..)), the Tm in series [1] was 36.8 °C. Besides, the folding enthalpy in series [2] was -10.9 kcal/mol.

On to GAGTGACGAAAGTCCCTC (((.(((....))).))), for which the Tm in series [1] came out at 45.1 °C. Further, the folding enthalpy in series [2] was -24.4 kcal/mol.

Take GTGGAAGGAAACCTCCAC (((((.(....).))))): the Tm in series [1] was 44.1 °C. For the same sequence, in series [2], the folding enthalpy was -34 kcal/mol.

For the sequence GCGGACACCCGC ((((....)))), in series [1], the Tm came to 53.5 °C. The folding enthalpy in series [2] was -20.9 kcal/mol.

On to GCCTAGCGAAAGCTTCGC ((..(((....)))..)), for which the Tm in series [1] was 44.6 °C. The folding enthalpy in series [2] is -7.98 kcal/mol.

On to GCGCAAGGAAACTCGCAC (.((.((....)).)).), for which, in series [1], the Tm was 27.2 °C. Also, in series [2], the folding enthalpy was -13.1 kcal/mol.

In the case of GCGGCCGCGAAAGCGCGC (((..(((....)))))), the Tm in series [1] is 59.5 °C. For the same sequence, in series [2], the folding enthalpy is -11.6 kcal/mol.

Turning to GAAATGGCGAAAGCCTTC (((..(((....)))))), the Tm in series [1] stood at 23 °C. The folding enthalpy in series [2] is -7.87 kcal/mol.

For the sequence GCAACCGGAAACGGTCGC ((.((((....)))).)), the Tm in series [1] worked out at 52.8 °C. In addition, the folding enthalpy in series [2] was -29.8 kcal/mol.

As to GCAGTCGAAAGACGTGC ((((((....))).))), the Tm in series [1] came to 51.8 °C. The folding enthalpy in series [2] is -17.4 kcal/mol.

Take GATCTCATGCGAGATC ((((((....)))))): the Tm in series [1] is 52.1 °C. Also, the folding enthalpy in series [2] was -48.3 kcal/mol.

In the case of GCCGTCACGAAAGTGGGC (((..(((....)))))), in series [1], the Tm was 48.5 °C. Moreover, the folding enthalpy in series [2] is -19.5 kcal/mol.

As to GATCGCTAGGCGATC ((((((...)))))), the Tm in series [1] was 68.4 °C. The folding enthalpy in series [2] was -36.8 kcal/mol.

Turning to GTTGGGCGAAAGCCGAAC (((.(((....))).))), the Tm in series [1] came to 53.2 °C. Further, the folding enthalpy in series [2] was -19.5 kcal/mol.

Regarding GGAACAGCGAAAGCTTCC (((..(((....)))))), the Tm in series [1] was 35.5 °C. In addition, the folding enthalpy in series [2] was -18.4 kcal/mol.

Turning to GTAAAGGGAAACCTTTAC (((((((....))))))), the Tm in series [1] worked out at 51.3 °C. The folding enthalpy in series [2] was -41 kcal/mol.

Take GAACTGGGAAACTAGTTC (((((.(....).))))): the Tm in series [1] was 42.4 °C. Moreover, the folding enthalpy in series [2] is -37.9 kcal/mol.

For GGTTGTGGAAACACGATC (.(.(((....))).).), the Tm in series [1] amounted to 34 °C. For the same sequence, in series [2], the folding enthalpy was -21.9 kcal/mol.

GCGAAGATTCGC ((((....)))): the Tm in series [1] was 49 °C. Also, in series [2], the folding enthalpy is -21.8 kcal/mol.

GATAAGCCGAAAGGCATC (((..(((....)))))): the Tm in series [1] came out at 32 °C. The folding enthalpy in series [2] was -9.19 kcal/mol.

Turning to GATCGTCGTACGATC ((((((...)))))), the Tm in series [1] amounted to 60.4 °C. Further, in series [2], the folding enthalpy was -29.3 kcal/mol.

With GTTTCCGCGAAAGCGAAC (((..(((....)))))), the Tm in series [1] came out at 23.6 °C. Further, the folding enthalpy in series [2] was -9.18 kcal/mol.

For GCCGCCGAAAGGCCAGGC ((((((....)))..))), the Tm in series [1] was 56.1 °C. Further, the folding enthalpy in series [2] is -20.4 kcal/mol.

As to GCGGTGCGAAAGCCCTGC ((.(.((....)).).)), the Tm in series [1] is 49.5 °C. The folding enthalpy in series [2] is -21.2 kcal/mol.

On to GGAATCCGAAAGGAATCC (((.(((....))).))), for which, in series [1], the Tm is 48.7 °C. In addition, the folding enthalpy in series [2] is -31.2 kcal/mol.
